The list is not random: actives were taken first. Their share in the collection is about 1.5%.
APJ antag: antagonists of human APJ apelin receptor; P35414; CHO-K1 APJ beta-arrestin complementation, luminescence; inhibition, % at 20 µM; 330,000 compounds, 0.32% hits; AID 2521;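 active = inhibition above about 40% at 20 µM, limit read from the data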;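 note: cells challenged with 10 nM apelin-13 agonist together with compound; plate controls were apelin-13 plus DMSO wells for no effect and DMSO wells lacking apelin-13 for full effect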
Target sequence (P35414 whole entry, looked up): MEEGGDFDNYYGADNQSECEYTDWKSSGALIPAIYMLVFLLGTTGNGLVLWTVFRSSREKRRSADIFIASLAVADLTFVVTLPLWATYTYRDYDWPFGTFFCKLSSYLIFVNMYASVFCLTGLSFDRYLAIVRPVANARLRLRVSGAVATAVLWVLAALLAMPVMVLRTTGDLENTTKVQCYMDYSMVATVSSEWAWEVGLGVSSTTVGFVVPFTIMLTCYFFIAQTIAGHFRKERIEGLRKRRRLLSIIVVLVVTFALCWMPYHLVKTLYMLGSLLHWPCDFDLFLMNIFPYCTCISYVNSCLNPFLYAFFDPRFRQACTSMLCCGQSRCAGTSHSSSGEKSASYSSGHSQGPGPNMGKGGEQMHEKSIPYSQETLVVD
APJ ag: APJ receptor agonism | 330,000 compounds, 0.11% hits | activation, % at 20 µM | CHO-K1 APJ PathHunter beta-arrestin, luminescence; 0% DMSO wells, 100% apelin | AID 2520;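 active = activation more than six SD over the plate average, tested at 20 µM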;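 note: 0% = DMSO alone and 100% = apelin-13 at 10 nM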
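Assay system – PathHunter CHO-K1 APJ (AGTRL-1) beta-arrestin reporter cells · Compound – one dose, 20 µM compound, 1% DMSO · Timing – compound 90 min 25 °C, reagent 1 h · Measured by – luminescence from split beta-galactosidase complementation, Galacton Star/Emerald II substrate · Measure – beta-arrestin recruitment to APJ as agonist activity, luminescent signal · Benchmarks – DMSO vs Apelin-13 10 nM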
CCR6 antag: blocks CCL20-driven beta-arrestin recruitment at human CCR6. inhibition, % at 20 µM. P51684. CHO-K1 CCR6 PathHunter beta-arrestin, luminescence, CCL20-stimulated. 340,000 compounds, 0.49% hits. AID 493098;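 active = compounds whose inhibition of the agonist-driven luminescence signal at 20 µM reaches about 50%, limit read from the data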;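 note: cells stimulated with CCL20 at 14 nM final; plate controls were DMSO with CCL20 for no effect and DMSO without agonist for full effect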
EBI2 antag: EBI2 (human) antagonism; P32249; EBI2 beta-arrestin recruitment, luminescence, 7a,25-OHC stimulated; inhibition, % at 5 µM; 360,000 compounds, 0.81% hits; AID 651636; in the data active = inhibition above about 38%;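 note: enzyme fragment complementation signal reports receptor beta-arrestin coupling in cells; 0% = agonist plus DMSO wells and 100% = wells without agonist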
iPSC survival up: hiPSC single-cell survival enhancement; ATPlite luminescence; 100% = ROCK inhibitor wells, 0% = DMSO; survival enhancement, % at 20 µM; 360,000 compounds, 0.044% hits; in the data active = survival enhancement above about 18%;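 note: cells exposed to compounds for 16 hours before the ATP read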
CXCR6 inh: inhibitors of human CXCR6 receptor; O00574; CHO-K1 PathHunter CXCR6 beta-arrestin, luminescence; inhibition, % at 20 µM; 360,000 compounds, 0.36% hits; AID 602244; in the data active = inhibition above about 34%, passing the limit was not always enough;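 note: antagonist mode with CXCL16 agonist at 10 nM final; 0% = 10 nM CXCL16 with DMSO and 100% = unstimulated wells without agonist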
The depositor's hits bear a star; x = no result shown.

SMILES	APJ antag	APJ ag	CCR6 antag	EBI2 antag	iPSC survival up	CXCR6 inh
CC(=O)c1c(OC(=O)c2ccccc2)ccnc1C(F)(F)F	17	-2	8	-6	0	0
COc1cccc(C(=O)NC(=S)Nc2ccc([N+](=O)[O-])cc2C)c1	39	-6	49	3	4	16
O=C(/C=C/c1ccc(F)cc1)NC(=S)N1CCN(c2ccccn2)CC1	3	-3	10	17	0	11
Cc1c(C(=O)CN2CCCC(C)(C)C2)c2ccccc2n1C	7	-5	-3	-9	0	-4
O=S1(=O)C=C(Sc2nc3cc(Cl)ccc3o2)c2ccccc21	24	-6	74*	14	-2	56*
O=C1Nc2ccc(Br)cc2/C1=C/C(=O)c1ccc2c(c1)OCO2	-13	6	40	85*	3	23
Cc1oc2c(c1C(=O)O)C(=O)c1ccccc1C2=O	-170	1	-20	-19	0	-18
Cc1n[nH]c(C)c1S(=O)(=O)N1CCc2ccccc2C1	1	-2	10	-1	1	-2
COc1ccc(C(=O)CC(Nc2ccc([N+](=O)[O-])cc2)c2ccc(OC)cc2)cc1 (stereo not drawn)	15	-5	26	37	-3	19
COC1=C(c2ccccc2)C(=O)c2ccccc2C1=O	-14	12*	6	-1	-3	0
CC(CNC(=O)c1ccccc1Cl)NC(=O)c1ccccc1Cl (stereo not drawn)	22	0	13	1	-1	7
CCOc1ccc(S(=O)(=O)Nc2cccc(C(=O)N3CCN(c4ccc(OC)cc4)CC3)c2)cc1	7	2	-18	-8	21*	-2
CCOC(=O)COc1ccccc1/C=C\[N+](=O)[O-]	x	x	69*	-17	2	45*
CCOc1cc(/C=N/NC(N)=S)cc(Br)c1OCc1ccccc1C	3	-7	16	47*	-4	5
C[C@H]1CN([C@@H](C)CO)C(=O)CCCn2nncc2CO[C@H]1CN(C)S(=O)(=O)c1cccc(F)c1	x	x	x	-6	3	0
CN1C(=O)/C(=C/c2ccc(O)c([N+](=O)[O-])c2)NC1=S	45*	-10	48	14	-1	24
FC(F)(F)c1cnc(NNC(=S)Nc2ccccc2Cl)c(Cl)c1	37	1	85*	17	2	82*
Cc1ccc(C(=O)CNc2ccc(C)cc2C)cc1	11	-9	79*	2	0	31
CC1CN(C(=O)c2cc3cc(F)ccc3[nH]2)CC(C)O1 (stereo not drawn)	-5	2	8	-2	1	0
CCCN1C(=O)/C(=C/c2ccc(C)s2)SC1=Nc1ccc(OC)cc1	13	-7	22	13	4	10
Cc1nn(-c2ccccc2)c(C)c1/C=N/NC(=O)c1cc(-c2cccs2)[nH]n1	5	-1	25	5	-3	2
COc1cc(SSc2cc(OC)cc([N+](=O)[O-])c2N)c(N)c([N+](=O)[O-])c1	-17	0	54*	41	0	30
COc1cc(/C=C2/SC(=S)N(Cc3ccccc3)C2=O)ccc1OCC(=O)O	-9	-1	14	3	1	-1
O=[N+]([O-])c1cc(CN2CCN(c3ccccc3)CC2)c(O)c2ncccc12	-2	-3	75*	17	13	56*
Oc1csc(Cc2nc(-c3ccc(Br)cc3)cs2)n1	-8	-3	21	4	0	5
SMILES	APJ antag	APJ ag	CCR6 antag	EBI2 antag	iPSC survival up	CXCR6 inh
COc1cc2cc(C(=O)N3CCN(Cc4ccc5c(c4)OCO5)CC3)[nH]c2cc1OC	-7	2	10	13	2	4
CCOC(=O)/C(=C\c1cccnc1)C(=O)c1cc(C(C)=O)c(Nc2ccccc2)s1	69*	-5	100*	81*	-3	93*
CN1CCN(c2ccc([N+](=O)[O-])cc2C(=O)c2ccc(Br)cc2)CC1	8	-4	18	7	-2	-2
Cc1ccc(S(=O)(=O)NCC(C)n2cncn2)cc1C (stereo not drawn)	7	-1	5	-4	0	1
Cc1ccc(C(=O)NC(=S)N2CCCCCC2)cc1	2	-3	2	-3	-2	6
COc1ccccc1COCC(O)CN(Cc1ccco1)Cc1ccccc1O (stereo not drawn)	2	-2	88*	7	4	4
COc1cc(C(=O)N2CCN(CC(O)COc3ccccc3)CC2)cc(OC)c1OC (stereo not drawn)	-1	2	3	-2	0	-5
CC(C)C(=O)N(c1ccc2oc(=O)sc2c1)S(=O)(=O)c1cccs1	18	-2	5	-1	2	4
CC1=CC(C)(C)Nc2ccc(OC(=O)c3ccco3)cc21	30	-8	52*	2	-1	26
CCCOC(=O)Oc1ccc2c(=O)c(Oc3cc(C)cc(C)c3)coc2c1	-3	-3	2	4	25*	-7
O=[N+]([O-])c1c(NCCCO)cc(SCc2ccco2)c2nonc12	10	1	63*	1	1	28
O=C(c1cccc(S(=O)(=O)N2CCCC2)c1)N1CCN(S(=O)(=O)c2cccc(Cl)c2)CC1	x	x	-4	-11	0	1
C=CCn1nc([N+](=O)[O-])nc1Sc1cccc2cccnc12	27	-3	64*	36	1	47*
Oc1ccc(/C=N/NC(=S)NC2CC3CCC2C3)cc1 (stereo not drawn)	-1	3	3	49*	-1	9
CCc1ccc(OCc2nnc(SCC(=O)NC3CCCCC3)o2)cc1	-4	-1	14	11	0	9
N#C/C(=C\c1c[nH]c2ccccc12)C(N)=O	-4	-1	-3	4	1	-8
CSc1ncccc1C(=O)OCC(=O)c1cc2ccccc2o1	22	-12	50*	4	1	34
O=C(Nc1ccc2ccccc2n1)c1ccccc1Cl	-1	-2	2	2	-1	-11
O=C(CCC1N=C2c3ccccc3N=C(SCC(=O)NCC3CCCO3)N2C1=O)NCc1ccc(F)cc1 (stereo not drawn)	8	-3	13	1	0	-5
O=C(N/N=C\c1cc(Br)ccc1O)c1ccc(S(=O)(=O)N2CCCCC2)cc1	-12	0	15	58*	-1	-3
N#C/C(=N\Nc1ccc(Cl)cc1)C(=O)c1ccccc1	17	3	20	-14	-1	10
NC(=O)C1CCN(S(=O)(=O)c2cc3c4c(c2)CCN4C(=O)CC3)CC1	3	-3	-4	-15	0	1
O=C(Cn1ccc2ccccc2c1=O)Nc1ccc2c(c1)OCO2	-5	-5	69*	-8	0	-6
